Measured values as given in ChEMBL document CHEMBL5104202, “Structure-Uptake Relationship Studies of Oxazolidinones in Gram-Negative ESKAPE Pathogens” (J Med Chem, 2022).
Converted amounts (≈) assume the structure as drawn.

How the values were obtained:
Klebsiella pneumoniae [1] = test: Antibacterial activity against multidrug resistant Klebsiella pneumoniae ATCC43816 assessed as inhibition of bacterial growth incubated for 24 hrs in M9-MOPS medium by twofold serial dilution method; type: functional
Klebsiella pneumoniae [2] = test: Antibacterial activity against multidrug resistant Klebsiella pneumoniae ATCC43816 assessed as inhibition of bacterial growth incubated for 24 hrs in MHI medium by twofold serial dilution method; type: functional
Klebsiella aerogenes [3] = test: Antibacterial activity against multidrug resistant Klebsiella aerogenes ATCC13048 assessed as inhibition of bacterial growth incubated for 24 hrs in M9-MOPS medium by twofold serial dilution method; type: functional
Klebsiella aerogenes [4] = test: Antibacterial activity against multidrug resistant Klebsiella […] assessed as inhibition of bacterial growth incubated for 24 hrs in MHI medium by twofold serial dilution method; type: functional
Klebsiella pneumoniae [5] = test: Antibacterial activity against multidrug resistant Klebsiella pneumoniae ATCC13883 assessed as inhibition of bacterial growth incubated for 24 hrs in M9-MOPS medium by twofold serial dilution method; type: functional
Klebsiella pneumoniae [6] = test: Antibacterial activity against multidrug resistant Klebsiella pneumoniae ATCC13883 assessed as inhibition of bacterial growth incubated for 24 hrs in MHI medium by twofold serial dilution method; type: functional
Pseudomonas aeruginosa [7] = test: Antibacterial activity against multidrug resistant Pseudomonas aeruginosa BAA 2109 assessed as inhibition of bacterial growth incubated for 24 hrs in […] medium by twofold serial dilution method; type: functional
Pseudomonas aeruginosa [8] = test: Antibacterial activity against multidrug resistant Pseudomonas aeruginosa BAA 2109 assessed as inhibition of bacterial growth incubated for 24 hrs in MHI medium by twofold serial dilution method; type: functional
Pseudomonas aeruginosa [9] = test: Antibacterial activity against multidrug resistant Pseudomonas aeruginosa BAA 2108 assessed as inhibition of bacterial growth incubated for 24 hrs in M9-MOPS medium by twofold serial dilution method; type: functional
Pseudomonas aeruginosa [10] = test: Antibacterial activity against multidrug resistant Pseudomonas aeruginosa BAA 2108 assessed as inhibition of bacterial growth incubated for 24 hrs in MHI medium by twofold serial dilution method; type: functional
Acinetobacter baumannii [11] = test: Antibacterial activity against multidrug resistant Acinetobacter baumannii Ab5075 assessed as inhibition of bacterial growth incubated for 24 hrs in M9-MOPS medium by twofold serial dilution method; type: functional
Acinetobacter baumannii [12] = test: Antibacterial activity against multidrug resistant Acinetobacter baumannii Ab5075 assessed as inhibition of bacterial growth incubated for 24 hrs in MHI medium by twofold serial dilution method; type: functional
Acinetobacter baumannii [13] = test: Antibacterial activity against multidrug resistant Acinetobacter baumannii AYE assessed as inhibition of bacterial growth incubated for 24 hrs in M9-MOPS medium by twofold serial dilution method; type: functional
Acinetobacter baumannii [14] = test: Antibacterial activity against multidrug resistant Acinetobacter baumannii AYE assessed as inhibition of bacterial growth incubated for 24 hrs in MHI medium by twofold serial dilution method; type: functional
Acinetobacter baumannii [15] = test: Antibacterial activity against efflux pump lacking Acinetobacter baumannii assessed as inhibition of bacterial growth; type: functional, organism-based
Acinetobacter baumannii [16] = test: Antibacterial activity against efflux pump lacking/recombinant OM pore producing Acinetobacter baumannii assessed as inhibition of bacterial growth; type: functional, organism-based
Acinetobacter baumannii [17] = test: Antibacterial activity against recombinant OM pore producing Acinetobacter baumannii assessed as inhibition of bacterial growth; type: functional, organism-based
Acinetobacter baumannii [18] = test: Antibacterial activity against wild type Acinetobacter baumannii assessed as inhibition of bacterial growth; type: functional, organism-based
Escherichia coli [19] = test: Antibacterial activity against wild type Escherichia coli assessed as inhibition of bacterial growth; type: functional, organism-based
Escherichia coli [20] = test: Antibacterial activity against recombinant OM pore producing Escherichia coli assessed as inhibition of bacterial growth; type: functional, organism-based
Escherichia coli [21] = test: Antibacterial activity against efflux pump lacking Escherichia coli assessed as inhibition of bacterial growth; type: functional, organism-based
Escherichia coli [22] = test: Antibacterial activity against efflux pump lacking/recombinant OM pore producing Escherichia coli assessed as inhibition of bacterial growth; type: functional, organism-based
Pseudomonas aeruginosa [23] = test: Antibacterial activity against wild type Pseudomonas aeruginosa assessed as inhibition of bacterial growth; type: functional, organism-based
Pseudomonas aeruginosa [24] = test: Antibacterial activity against recombinant OM pore producing Pseudomonas aeruginosa assessed as inhibition of bacterial growth; type: functional, organism-based
Pseudomonas aeruginosa [25] = test: Antibacterial activity against efflux pump lacking Pseudomonas aeruginosa assessed as inhibition of bacterial growth; type: functional, organism-based
Pseudomonas aeruginosa [26] = test: Antibacterial activity against efflux pump lacking/recombinant OM pore producing Pseudomonas aeruginosa assessed as inhibition of bacterial growth; type: functional, organism-based
Acinetobacter baumannii [27] = test: Antibacterial activity against efflux pump lacking/recombinant OM pore producing Acinetobacter baumannii incubated for 24 hrs by twofold serial dilution method; type: functional
Method in brief: (§1)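 MICs by twofold serial dilution in 96-well plates from 10 mM DMSO stocks. Cultures grown in the indicated media; for E. coli, A. baumannii and P. aeruginosa, inducers were 0.1% arabinose, 1% arabinose and 0.1 mM IPTG respectively.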

Escherichia coli [28] = test: Antibacterial activity against efflux pump lacking/recombinant OM pore producing Escherichia coli incubated for 24 hrs by twofold serial dilution method; type: functional
Method in brief: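 E. coli efflux-knockout/hyperporinated strain grown in M9 medium with 50 mM MOPS (pH 7.2) and 0.2% xylose. OM pore induced with 0.1% arabinose. Compounds come from 10 mM DMSO stocks and are twofold serially diluted in 96-well plates.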

Pseudomonas aeruginosa [29] = test: Antibacterial activity against efflux pump lacking/recombinant OM pore producing Pseudomonas aeruginosa incubated for 24 hrs by twofold serial dilution method; type: functional; method in brief: as §1
Escherichia coli [30] = test: Antibacterial activity against Escherichia coli SQ110 DTC G2032A incubated for 24 hrs by twofold serial dilution method; type: functional
Method in brief: (§2)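 E. coli SQDTC (TolC-deficient, single rRNA operon) carrying LZD-resistant 23S rRNA substitutions. Compounds come from 10 mM DMSO stocks and are twofold serially diluted in 96-well plates.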

Escherichia coli [31] = test: Antibacterial activity against Escherichia coli SQ110 DTC incubated for 24 hrs by twofold serial dilution method; type: functional; method in brief: as §1
Escherichia coli [32] = test: Antibacterial activity against Escherichia coli SQ110 incubated for 24 hrs by twofold serial dilution method; type: functional; method in brief: as §1
Escherichia coli [33] = test: Antibacterial activity against Escherichia coli SQ110 DTC C2610A incubated for 24 hrs by twofold serial dilution method; type: functional; method in brief: as §2
Staphylococcus aureus = test: Antibacterial activity against Staphylococcus aureus ATCC 25923 incubated for 24 hrs by twofold serial dilution method; type: functional; method in brief: as §1
Klebsiella pneumoniae [34] = test: Antibacterial activity against multidrug resistant Klebsiella pneumoniae ATCC43816 assessed as inhibition of bacterial growth incubated for 24 hrs in MHI medium by twofold serial dilution method; conditions: ATCC43816, 24 h

SMILES | MIC (Klebsiella pneumoniae [1]) [µM] | MIC (Klebsiella pneumoniae [2]) [µM] | MIC (Klebsiella aerogenes [3]) [µM] | MIC (Klebsiella pneumoniae [5]) [µM] | MIC (Klebsiella pneumoniae [6]) [µM] | MIC (Pseudomonas aeruginosa [7]) [µM] | MIC (Pseudomonas aeruginosa [8]) [µM] | MIC (Pseudomonas aeruginosa [9]) [µM] | MIC (Pseudomonas aeruginosa [10]) [µM] | MIC (Acinetobacter baumannii [11]) [µM] | MIC (Acinetobacter baumannii [12]) [µM] | MIC (Acinetobacter baumannii [13]) [µM] | MIC (Acinetobacter baumannii [14]) [µM] | IC50 (Acinetobacter baumannii [15]) [µM] | IC50 (Acinetobacter baumannii [16]) [µM] | IC50 (Acinetobacter baumannii [17]) [µM] | IC50 (Acinetobacter baumannii [18]) [µM] | IC50 (Escherichia coli [19]) [µM] | IC50 (Escherichia coli [20]) [µM] | IC50 (Escherichia coli [21]) [µM] | other results
NCc1ccc(-c2ccc(N3C[C@H](CO)OC3=O)cc2F)cc1O | 100 (≈ 33.2 µg/mL) | > 200 | 12.5 (≈ 4.15 µg/mL) | 50 (≈ 16.6 µg/mL) | > 200 | > 200 | > 200 | > 200 | > 200 | > 200 | > 200 | > 200 | > 200 | 15.4 | 15.4 | 37.6 | 37.6 | 66.1 | 23.3 | 10 | MIC (Klebsiella aerogenes [4]): 200 µM (≈ 66.5 µg/mL); IC50 (Escherichia coli [22]): 10.3 µM; IC50 (Pseudomonas aeruginosa [23]): 55.9 µM; IC50 (Pseudomonas aeruginosa [24]): 40.8 µM; IC50 (Pseudomonas aeruginosa [25]): 2.2 µM; IC50 (Pseudomonas aeruginosa [26]): 0.2 µM; MIC (Acinetobacter baumannii [27]): 25 µM; MIC (Escherichia coli [28]): 50 µM; MIC (Pseudomonas aeruginosa [29]): 6.25 µM; MIC (Escherichia coli [30]): 100 µM (≈ 33.2 µg/mL); MIC (Escherichia coli [31]): 25 µM (≈ 8.31 µg/mL); MIC (Escherichia coli [32]): > 100 µM; MIC (Escherichia coli [33]): 50 µM (≈ 16.6 µg/mL)
C[n+]1ccc(-c2ccc(-c3ccc(N4C[C@H](CO)OC4=O)cc3F)cc2)cc1 | > 200 | > 200 | 50 | 100 | > 200 | > 200 | > 200 | > 200 | > 200 | 200 | > 200 | > 200 | > 200 | 64 | 10.8 | 10 | > 100 | 15.4 | 1.7 | 0.5 | IC50 (Escherichia coli [22]): 0.5 µM; IC50 (Pseudomonas aeruginosa [23]): > 100 µM; IC50 (Pseudomonas aeruginosa [24]): > 100 µM; IC50 (Pseudomonas aeruginosa [25]): > 100 µM; IC50 (Pseudomonas aeruginosa [26]): > 100 µM; MIC (Acinetobacter baumannii [27]): 50 µM; MIC (Escherichia coli [28]): 12.5 µM; MIC (Pseudomonas aeruginosa [29]): 12.5 µM; MIC (Escherichia coli [30]): 25 µM; MIC (Staphylococcus aureus): 12.5 µM; MIC (Escherichia coli [31]): 3.12 µM; MIC (Escherichia coli [32]): > 100 µM; MIC (Escherichia coli [33]): 12.5 µM; MIC (Klebsiella pneumoniae [34]): > 200 µM
O=C1O[C@@H](CO)CN1c1ccc(-c2ccncc2)c(F)c1 | 200 (≈ 57.7 µg/mL) | > 200 | 200 (≈ 57.7 µg/mL) | 100 (≈ 28.8 µg/mL) | 200 (≈ 57.7 µg/mL) | > 200 | > 200 | ≥ 200 | ≥ 200 | 100 (≈ 28.8 µg/mL) | > 200 | 100 (≈ 28.8 µg/mL) | > 200 | 1.4 | 1.4 | 16.5 | 16.5 | 44.3 | 5.6 | 0.8 | MIC (Klebsiella aerogenes [4]): 200 µM (≈ 57.7 µg/mL); IC50 (Escherichia coli [22]): 1.3 µM; IC50 (Pseudomonas aeruginosa [23]): 44.2 µM; IC50 (Pseudomonas aeruginosa [24]): 48.2 µM; IC50 (Pseudomonas aeruginosa [25]): 8.1 µM; IC50 (Pseudomonas aeruginosa [26]): 2.9 µM; MIC (Acinetobacter baumannii [27]): 6.25 µM; MIC (Escherichia coli [28]): 6.25 µM; MIC (Pseudomonas aeruginosa [29]): 3.12 µM; MIC (Escherichia coli [30]): 25 µM (≈ 7.21 µg/mL); MIC (Staphylococcus aureus): 1.56 µM (≈ 0.45 µg/mL); MIC (Escherichia coli [31]): 6.25 µM (≈ 1.8 µg/mL); MIC (Escherichia coli [32]): > 100 µM; MIC (Escherichia coli [33]): 6.25 µM (≈ 1.8 µg/mL)
NCc1ccc(-c2ccc(N3C[C@H](CO)OC3=O)cc2F)cc1 | 200 (≈ 63.3 µg/mL) | > 200 | 100 (≈ 31.6 µg/mL) | 100 (≈ 31.6 µg/mL) | > 200 | > 200 | > 200 | > 200 | > 200 | > 200 | > 200 | > 200 | > 200 | 17.7 | 8.2 | 14.3 | 54.5 | 18.1 | 2.6 | 1.7 | IC50 (Escherichia coli [22]): 2.6 µM; IC50 (Pseudomonas aeruginosa [23]): 23 µM; IC50 (Pseudomonas aeruginosa [24]): 26.3 µM; IC50 (Pseudomonas aeruginosa [25]): 3.3 µM; IC50 (Pseudomonas aeruginosa [26]): 8.1 µM; MIC (Acinetobacter baumannii [27]): 25 µM; MIC (Escherichia coli [28]): > 100 µM; MIC (Pseudomonas aeruginosa [29]): 12.5 µM; MIC (Escherichia coli [30]): 100 µM (≈ 31.6 µg/mL); MIC (Staphylococcus aureus): 6.25 µM (≈ 1.98 µg/mL); MIC (Escherichia coli [31]): 50 µM (≈ 15.8 µg/mL); MIC (Escherichia coli [32]): > 100 µM; MIC (Escherichia coli [33]): 50 µM (≈ 15.8 µg/mL); MIC (Klebsiella pneumoniae [34]): > 200 µM
